Assay outcomes: PubChem, several laboratories
SR-BI uptake up: activators of SR-BI mediated DiI-HDL uptake, primary screen, ldlA[mSR-BI] CHO cells, DiI fluorescence | 3 h; 100 = double the neutral-control signal | activation, % at 12.5 µM | 0.096% of 320,000 active;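 active = mean replicate activation of at least 60% and every replicate at or above 60%; inconclusive = mean or all-replicate condition met, but not both; inactive = mean below 60% and not all replicates reaching 60%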;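 also: 0% = median plate neutral-control signal and 100% = twice that signal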
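system = CHO ldlA[mSR-BI] cells, LDL receptor-null, SR-BI overexpressing | medium = Ham's F12 with 0.5% BSA, HEPES 25 mM, pH 7.4 | probe or stimulus = DiI-HDL 10 µg/mL | compound dosing = single-point compound dose | incubation = compound exposure 3 h, 37 °C | technique = DiI fluorescence, bottom read | read-out = cell-associated DiI fluorescence as measure of HDL uptake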
PKA-R1A activ: activators of PKA-R1A holoenzyme, primary screen, biochemical, fluorescence polarization, Cy5-IP20, bovine R1A, mouse PKAc; cAMP-dependent protein kinase type I-alpha regulatory subunit (Bos taurus) + …; PKA-R1A dissociation; scaled: DMSO 0%, 113 µM cGMP 100%; activation, % at 11.4 µM; 0.083% of 340,000 active;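 active = percent activation above the mean of all tested compounds plus 3 SD, cut at about 19% in these data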;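 also: higher means more PKAc released from R1A so a rise in polarization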
SR-BI DiI inh: inhibitors of SR-BI mediated HDL lipid uptake, primary screen, ldlA[mSR-BI] cells, fluorescence, single point; Scavenger receptor class B member 1 (Mus musculus), Q61009; ldlA[mSR-BI] CHO cells, DiI-HDL uptake fluorescence, 3 h; inhibition, % at 12.5 µM; 0.96% of 320,000 active;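 active = mean replicate inhibition of at least 70% and a set share of replicates each scoring 70 or more; inconclusive = meets just one of the two criteria; inactive = fails both criteria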;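 also: 0% = median of neutral control wells and 100% = median of positive control wells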
Vif inh: HIV Vif self-association inhibitors, primary screen, imaging, HEK293T, single point | 0.35% of 340,000 active | inhibition, % at 7.49 µM | AID 602346, 2012 | HEK293T cells, Vif self-association by quenched fluorescence, 24 h; in the data active = inhibition above about 50%, passing the limit was not always enough; inconclusive = no clear call, values can overlap the other calls; inactive = below about 31%
PKA-R2B act: activators of PKA-R2B holoenzyme, primary screen, biochemical, fluorescence polarization, Cy5-IP20, human | PKA-R2B holoenzyme dissociation; R2B truncated from residue 108, S112A mutant; 0% DMSO only, 100% 113 µM cGMP | activation, % at 11.4 µM | cAMP-dependent protein kinase catalytic subunit beta (Homo sapiens) + cAMP-dependent … | 0.079% of 340,000 active | AID 504700, 2011;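 active = activation above a cutoff set at the mean over all compounds plus 3 SD, cut at about 18% in these data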;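 also: higher means more holoenzyme dissociation and a rise in polarization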
Target sequence (P31323 whole entry, looked up, other chains not shown, the tested form may be a part): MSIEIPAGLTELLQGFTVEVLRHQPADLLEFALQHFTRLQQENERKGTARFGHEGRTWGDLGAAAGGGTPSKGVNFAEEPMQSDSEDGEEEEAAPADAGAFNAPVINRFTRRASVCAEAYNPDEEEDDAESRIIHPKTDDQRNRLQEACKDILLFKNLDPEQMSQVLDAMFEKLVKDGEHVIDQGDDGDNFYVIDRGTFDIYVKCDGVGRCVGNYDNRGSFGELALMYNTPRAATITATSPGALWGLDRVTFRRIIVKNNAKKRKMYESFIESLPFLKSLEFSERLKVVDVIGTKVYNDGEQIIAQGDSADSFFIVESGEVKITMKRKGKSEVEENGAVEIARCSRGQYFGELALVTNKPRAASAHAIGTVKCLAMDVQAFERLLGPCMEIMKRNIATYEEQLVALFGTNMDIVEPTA
The depositor's hits bear a star. Rows were chosen to be rich in hits. Some 1.4% of all compounds tested hit in one or more screens of this group.

CCCCCCCc1c(O)nc(SCCN(C)C)[nH]c1=O was read as SR-BI uptake up 271.7*, PKA-R1A activ 5.9, SR-BI DiI inh -271.7, Vif inh 4.2 and PKA-R2B act 0.8.
For CC1(C)CC(CC(=O)NC(=S)Nc2ccc([N+](=O)[O-])cc2)C(=O)O1 (centres undefined) the results were SR-BI uptake up -89.5, PKA-R1A activ -11.9, SR-BI DiI inh 89.5*, Vif inh 5.1 and PKA-R2B act 10.4.
`Cc1ccc(NC(=S)c2nc3ccccc3[nH]2)cc1` gave SR-BI uptake up -77.3, PKA-R1A activ -9.8, SR-BI DiI inh 77.3*, Vif inh -7.8 and PKA-R2B act -3.9.
For CCOc1ccc2oc(C(=O)N(C)CC(=O)Nc3ccc(OCC)c(OCC)c3)c(C)c2c1 the results were SR-BI uptake up -82.5, PKA-R1A activ -1.1, SR-BI DiI inh 82.5*, Vif inh -0.2 and PKA-R2B act 4.0.
Screening CS(=O)(=O)N1N=C(c2cccs2)CC1c1ccco1 (centres undefined) returned SR-BI uptake up -3.5, PKA-R1A activ -5.7, SR-BI DiI inh 3.5, Vif inh -6.2 and PKA-R2B act -11.1.
For Cn1c(CNC(=O)c2ccc(Cl)cc2)nnc1SCC(=O)NC1CCCC1 the results were PKA-R1A activ -11.6, Vif inh 6.5 and PKA-R2B act 3.1.
For OCC[C@@H]1C[C@H](O)[C@@H](O)[C@]2(OCc3cc(C(F)(F)F)ccc32)O1 the results were Vif inh 3.5.
CCOCCn1c(C)c(C(=O)OCC)c2cc(O)c3ccccc3c21 was read as SR-BI uptake up -72.6, PKA-R1A activ -9.4, SR-BI DiI inh 72.6*, Vif inh -2.6 and PKA-R2B act -11.4.
For COc1ccc(-c2nc(CCl)cs2)cc1OC the results were SR-BI uptake up 15.2, PKA-R1A activ 1.4, SR-BI DiI inh -15.2, Vif inh 15.3 and PKA-R2B act 3.2.
CC1CCc2c(nc3ncnn3c2NCCc2ccccc2F)C1 (centres undefined) was read as SR-BI uptake up -73.3, PKA-R1A activ 4.5, SR-BI DiI inh 73.3*, Vif inh -8.2 and PKA-R2B act 5.2.
CNC(=O)c1sc2nc(-c3ccc(OC)cc3)cn2c1C was read as SR-BI uptake up -10.3, PKA-R1A activ -5.2, SR-BI DiI inh 10.3, Vif inh -3.9 and PKA-R2B act 3.7.
For Nc1nc(=O)n(C2CCCCO2)cc1Br (centres undefined) the results were SR-BI uptake up -5.1, PKA-R1A activ 0.6, SR-BI DiI inh 5.1, Vif inh 4.6 and PKA-R2B act 2.2.
Screening COc1ccc(Cl)cc1NC(=O)c1ccccc1C returned SR-BI uptake up -86.2, PKA-R1A activ -11.1, SR-BI DiI inh 86.2* and PKA-R2B act -4.7.
Screening O=C(CSc1ncccn1)Nc1ccc2c(c1)OCO2 returned SR-BI uptake up -28.3, PKA-R1A activ -3.7, SR-BI DiI inh 28.3, Vif inh 13.6 and PKA-R2B act 1.5.
`OCCN1CCN(c2ncnc3c2ncn3[C@H]2CN(Cc3ccc4c(c3)OCO4)C[C@@H](CO)O2)CC1` gave Vif inh -5.9.
Screening CC1CCc2c(sc3ncnc(NCCCOC(C)C)c23)C1 (centres undefined) returned SR-BI uptake up -75.4, PKA-R1A activ -4.9, SR-BI DiI inh 75.4*, Vif inh -26.0 and PKA-R2B act 4.9.
O=C(c1ccco1)N1CCN(C(=O)C2CCCc3c2[nH]c2ccc(Cl)cc32)CC1 (centres undefined) was read as SR-BI uptake up -82.9, PKA-R1A activ -9.3, SR-BI DiI inh 82.9*, Vif inh -5.2 and PKA-R2B act 0.4.
`COc1cc(N)c(Cl)cc1C(=O)N[C@H]1CCN(CCCOc2ccc(F)cc2)C[C@H]1OC` gave SR-BI uptake up -75.4, PKA-R1A activ -14.9, SR-BI DiI inh 75.4*, Vif inh 16.9 and PKA-R2B act -8.5.
`COc1ccc(OC)c(-c2cc(C(=O)Nc3sc4c(c3C#N)CCC(C)C4)c3ccccc3n2)c1` (centres undefined) gave SR-BI uptake up -73.8, PKA-R1A activ -4.2, SR-BI DiI inh inconclusive, Vif inh 13.0 and PKA-R2B act -11.4.
For O=C(Nc1ccc(O)cc1)c1ccccc1OCc1ccccc1 the results were SR-BI uptake up -67.8, PKA-R1A activ -2.2, SR-BI DiI inh 67.8, Vif inh -1.1 and PKA-R2B act -11.9.
COc1ccccc1CNC(=O)C1CCC(CNS(=O)(=O)c2cccs2)CC1 (centres undefined) was read as PKA-R1A activ 0.1, Vif inh 54.9* and PKA-R2B act 3.0.
Screening COc1cc2c(c(NC(C)=O)c1)N(C(C)=O)CCC2 returned SR-BI uptake up 8.7, PKA-R1A activ -2.7, SR-BI DiI inh -8.6, Vif inh 0.6 and PKA-R2B act 7.6.
For Cc1ccc(-n2c(SCC(=O)Nc3cc(C)on3)nc3ccccc3c2=O)cc1 the results were SR-BI uptake up -11.5, PKA-R1A activ 1.1, SR-BI DiI inh 11.5, Vif inh 11.6 and PKA-R2B act 3.1.
Screening COC(=O)c1[nH]c2cc(OC)c(OC)cc2c1/C=N/Nc1ccccc1 returned SR-BI uptake up -121.4, PKA-R1A activ -1.6, SR-BI DiI inh 121.5*, Vif inh -11.2 and PKA-R2B act -15.5.
`CCOC(=O)C1(Cc2ccccc2)CCN(Cc2cnn(C(C)C)c2)CC1` gave SR-BI uptake up 15.4, PKA-R1A activ -2.1, SR-BI DiI inh -15.4, Vif inh 6.2 and PKA-R2B act -6.0.
`COc1ccc(CCNC(=O)c2cccc(NC(=O)CC3SC(N4CCCCC4)=NC3=O)c2)cc1OC` (centres undefined) gave SR-BI uptake up -77.6, PKA-R1A activ -11.2, SR-BI DiI inh 77.5* and PKA-R2B act -16.5.
Screening CCCOc1c(Cl)cc(C(=O)Nc2ccc3c(c2)OCO3)cc1OCC returned SR-BI uptake up -78.3, PKA-R1A activ -10.1, SR-BI DiI inh 78.3*, Vif inh 3.2 and PKA-R2B act -4.7.
Screening COc1ccc(CC(=O)Nc2cccc(S(=O)(=O)N3CCCC3)c2)cc1OC returned SR-BI uptake up -10.5, PKA-R1A activ 0.2, SR-BI DiI inh 10.5, Vif inh -3.6 and PKA-R2B act 1.4.
For CC(C)Oc1ccccc1/C=N/NC(=O)c1ccccc1Cl the results were SR-BI uptake up -77.0, PKA-R1A activ -17.0, SR-BI DiI inh 77.0*, Vif inh 1.5 and PKA-R2B act -11.5.
`COc1ccc(C(=O)Nc2ccc(NC(=O)c3ccco3)c(Cl)c2)cc1OC` gave SR-BI uptake up -74.6, PKA-R1A activ -15.0, SR-BI DiI inh 74.6*, Vif inh -2.1 and PKA-R2B act -0.6.
Screening CN=c1scc(C)n1/N=C/c1cc(Br)c(O)c(Br)c1 returned SR-BI uptake up 13.4, PKA-R1A activ -12.9, SR-BI DiI inh -13.4, Vif inh -6.1 and PKA-R2B act -1.9.
